Test results: ChEMBL document CHEMBL1127635, “Thiopyrano[2,3,4-cd]indoles as 5-lipoxygenase inhibitors: synthesis, biological profile, and resolution of 2-[2-[1-(4-chlorobenzyl)-4-methyl-6-[(5-phenylpyridin-2-yl)methoxy]-4,5 -dihydro-1H-thiopyrano[2,3,4-cd]indol-2-yl]ethoxy]butanoic acid” (J Med Chem, 1994)
One block for each compound: values may come before it.

Experiments:
Homo sapiens [1] = species on record: Homo sapiens; experiment: Effect on production of LTB4 in human polymorphonuclear leukocytes; assay type: functional
How it was run: (§1)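 LTB4 biosynthesis measured in human polymorphonuclear leukocytes activated with Ca2+ ionophore.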

[2] = target: T1, Polyunsaturated fatty acid 5-lipoxygenase (Homo sapiens, UniProt P09917); experiment: In vitro inhibition of human 5-Lipoxygenase.
T1 sequence (P09917 whole entry): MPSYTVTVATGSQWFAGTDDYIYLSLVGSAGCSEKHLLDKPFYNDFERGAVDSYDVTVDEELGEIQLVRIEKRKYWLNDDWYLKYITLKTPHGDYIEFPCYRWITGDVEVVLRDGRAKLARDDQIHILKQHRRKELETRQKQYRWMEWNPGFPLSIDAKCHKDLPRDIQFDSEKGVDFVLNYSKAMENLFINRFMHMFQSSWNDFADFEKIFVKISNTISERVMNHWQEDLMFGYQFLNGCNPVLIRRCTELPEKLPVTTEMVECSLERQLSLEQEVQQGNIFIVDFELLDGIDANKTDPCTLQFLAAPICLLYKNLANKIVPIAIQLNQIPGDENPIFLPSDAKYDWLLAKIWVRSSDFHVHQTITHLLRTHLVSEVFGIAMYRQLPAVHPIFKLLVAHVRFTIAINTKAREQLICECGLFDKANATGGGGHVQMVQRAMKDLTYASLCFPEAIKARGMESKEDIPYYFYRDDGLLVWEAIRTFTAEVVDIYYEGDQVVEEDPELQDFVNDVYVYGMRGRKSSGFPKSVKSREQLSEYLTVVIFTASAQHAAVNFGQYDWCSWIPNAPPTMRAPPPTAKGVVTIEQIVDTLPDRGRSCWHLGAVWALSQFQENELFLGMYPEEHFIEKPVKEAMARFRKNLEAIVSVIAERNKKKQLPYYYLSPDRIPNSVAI
How it was run: (§2)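 Spectrophotometric assay following 5-H(P)ETE production by the 100000g supernatant (S100) fraction of insect cells overexpressing human 5-LO.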

Homo sapiens [3] = species on record: Homo sapiens; experiment: Effect on production of LTB4 in human whole blood; assay type: functional
How it was run: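 Human whole blood activated with ionophore A23187; inhibition of LTB4 biosynthesis assessed.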

[4] = Cmax value in rat plasma when administered 20 mg/kg perorally; assay type: ADME, organism-based; design: dose 20 mg/kg, route oral; settings: po
How it was run: (§3)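 Rat plasma profiles after dosing the sodium salts either orally at 20 mg/kg in 1% methocel or iv at 5 mg/kg in PEG 200. Bioavailability is calculated as AUCpo/4 × AUCiv.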

[5] = Bioavailability in rat (dose 5 mg/kg i.v.); assay type: ADME, organism-based; settings: in vivo, iv; how it was run: as §3
[6] = Tmax value in rat plasma when administered 20 mg/kg perorally; assay type: ADME, organism-based; design: dose 20 mg/kg, route oral; settings: po; how it was run: as §3
Rattus norvegicus [7] = experiment: Tested for percentage inhibition of dyspnea (0.5 mg/kg po using methocel) by in vivo in hyperactive rat after 2 hours pretreatment; assay type: functional
How it was run: (§4)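 Inbred hyperreactive rats pretreated with methysergide 3 mg/kg iv. Drug given at 0.5 mg/kg po in methocel before ovalbumin challenge. Read-out is % inhibition of dyspnea duration versus litter-mate-matched vehicle controls, n = 6.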

Rattus norvegicus [8] = experiment: Tested for percentage inhibition of dyspnea (0.5 mg/kg po using methocel) by in vivo in hyperactive rat after 4 hours pretreatment; assay type: functional; how it was run: as §4
Homo sapiens [9] = species on record: Homo sapiens; experiment: (§5) Effect on production of LTB4 in human polymorphonuclear (HPMN) leukocytes
Rattus norvegicus [10] = experiment: In vivo inhibition of LTB4 biosynthesis in a rat pleurisy model with an 6 hr pretreatment time; assay type: functional
How it was run: (§6)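 Male Sprague-Dawley rats given 0.4 mL of 0.5% carrageenan in saline intrapleurally 16 h before drug. Drug doses ranged from 3 to 0.3 mg/kg. Intrapleural calcium ionophore challenge 6 h after dosing. LTB4 in pleural exudate measured 1 h later; ED50 derived, n = 6/group.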

[11] = Tested for inhibition of Ascaris antigen induced bronchoconstriction in the conscious squirrel monkey at 0.3 mg/kg dose (changes in dynamic compliance); assay type: functional
How it was run: (§7)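 Allergic conscious squirrel monkeys pretreated with drug for 4 h, then challenged with aerosolized Ascaris antigen (1:25 dilution). Airway resistance (RL) increase and dynamic compliance (Cdyn) decrease recorded; % inhibition versus control, mean ± SEM.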

[12] = Tested for inhibition of Ascaris antigen induced bronchoconstriction in the conscious squirrel monkey at 0.3 mg/kg dose (changes in the airway resistance(); assay type: functional; how it was run: as §7
Homo sapiens [13] = species on record: Homo sapiens; experiment: as §5; assay type: functional; how it was run: as §1
[14] = target: T1, Polyunsaturated fatty acid 5-lipoxygenase; experiment: Tested against 5-lipoxygenase; how it was run: as §2
Rattus norvegicus [15] = experiment: In vivo inhibition of LBT4 in a rat pleurisy model with a 6 h pretreatment time; assay type: functional; how it was run: as §6
[16] = Inhibition of Ascaris antigen induced bronchoconstriction in the conscious squirrel monkey at 0.1 mg/kg dose (Change in airway resistance); assay type: functional; how it was run: as §7
[17] = Inhibition of Ascaris antigen induced bronchoconstriction in the conscious squirrel monkey at 0.3 mg/kg dose (Change in airway resistance); assay type: functional; how it was run: as §7
[18] = Tested for inhibition of Ascaris antigen induced bronchoconstriction in the conscious squirrel monkey at 0.1 mg/kg dose (changes in dynamic compliance); assay type: functional; how it was run: as §7
Rattus norvegicus [19] = species on record: Rattus norvegicus; experiment: Tested for effective inhibition of LTB4 with an 8 hr pretreatment; assay type: functional

Compound: CC1Cc2c(OCc3ccc(-c4ccccc4)cn3)ccc3c2c(c(CSCC(=O)O)n3Cc2ccc(Cl)cc2)S1 (stereo not given)
IC50 (Homo sapiens [1]; Homo sapiens): 15 nM

Compound: CC[C@@H](CSCc1c2c3c(c(OCc4ccc(-c5ccccc5)cn4)ccc3n1Cc1ccc(Cl)cc1)CC(C)S2)C(=O)O (stereo not given in full)
IC50 [2]: 40 nM
IC50 (Homo sapiens [1]; Homo sapiens): 7 nM

Compound: CC(CC(=O)O)SCc1c2c3c(c(OCc4ccc(-c5ccccc5)cn4)ccc3n1Cc1ccc(Cl)cc1)CC(C)S2 (stereo not given)
IC50 [2]: 70 nM
IC50 (Homo sapiens [1]; Homo sapiens): 50 nM

Compound: CC(C)(C)Sc1c(CC(C)(C)C(=O)O)n(Cc2ccc(Cl)cc2)c2ccc(OCc3ccc4ccccc4n3)cc12 [QUIFLAPON]
IC50 (Homo sapiens [9]): 3 nM
ED50 (Rattus norvegicus [10]): 0.16 mg/kg
inhibition in vivo at 0.3 mg/kg [11]: 46%
inhibition in vivo at 0.3 mg/kg [12]: 44%

Compound: CC1Cc2c(OCc3ccc(-c4ccccc4)cn3)ccc3c2c(c(CSCC(C)C(=O)O)n3Cc2ccc(Cl)cc2)S1 (stereo not given)
IC50 (Homo sapiens [1]; Homo sapiens): 20 nM

Compound: CC1Cc2c(OCc3ccc(-c4ccccc4)cn3)ccc3c2c(c(CCOC(C)c2nnn[nH]2)n3Cc2ccc(Cl)cc2)S1 (stereo not given)
IC50 (Homo sapiens [13]): 10 nM
IC50 [14]: 60 nM

Compound: CCC(CSCc1c2c3c(c(OCc4ccc(-c5ccccc5)cn4)ccc3n1Cc1ccc(Cl)cc1)CC(C)S2)C(=O)O (stereo not given)
IC50 (Homo sapiens [1]; Homo sapiens): 6 nM

Compound: CC1Cc2c(OCc3ccc(-c4ccccc4)cn3)ccc3c2c(c(CC(=O)N(C)C(C)C(=O)O)n3Cc2ccc(Cl)cc2)S1 (stereo not given)
IC50 [2]: 300 nM
IC50 (Homo sapiens [1]; Homo sapiens): 200 nM

Compound: CC1Cc2c(OCc3ccc(-c4ccccc4)cn3)ccc3c2c(c(CSCCC(=O)O)n3Cc2ccc(Cl)cc2)S1 (stereo not given)
IC50 [2]: 55 nM
IC50 (Homo sapiens [1]; Homo sapiens): 10 nM

Compound: CC1Cc2c(OCc3ccc(-c4ccccc4)cn3)ccc3c2c(c(COCCC(=O)O)n3Cc2ccc(Cl)cc2)S1 (stereo not given)
IC50 [2]: 250 nM
IC50 (Homo sapiens [1]; Homo sapiens): 65 nM

Compound: CC(c1cc2ccccc2s1)N(O)C(N)=O (stereo not given) [ZILEUTON]
IC50 (Homo sapiens [3]; Homo sapiens, Blood): 2000 nM
IC50 (Homo sapiens [13]): 1060 nM

Compound: CC[C@H](CSCc1c2c3c(c(OCc4ccc(-c5ccccc5)cn4)ccc3n1Cc1ccc(Cl)cc1)CC(C)S2)C(=O)O (stereo not given in full)
IC50 [2]: 120 nM
IC50 (Homo sapiens [1]; Homo sapiens): 12 nM

Compound: CC1Cc2c(OCc3ccc(-c4ccccc4)cn3)ccc3c2c(c(COCC(=O)O)n3Cc2ccc(Cl)cc2)S1 (stereo not given)
IC50 (Homo sapiens [1]; Homo sapiens): 17 nM

Compound: CC1Cc2c(OCc3ccc(-c4ccccc4)cn3)ccc3c2c(c(CC(C)(C)Cc2nnn[nH]2)n3Cc2ccc(Cl)cc2)S1 (stereo not given)
ED50 (Rattus norvegicus [19]): 1.9 mg/kg
IC50 (Homo sapiens [13]): 8 nM

Further lines, with some results ahead:

IC50 [2]: 50 nM
IC50 (Homo sapiens [1]; Homo sapiens): 7 nM
Compound: CC1Cc2c(OCc3ccc(-c4ccccc4)cn3)ccc3c2c(c(CCOC(C)(C)C(=O)O)n3Cc2ccc(Cl)cc2)S1 (stereo not given)

IC50 [2]: 8 nM
IC50 (Homo sapiens [3]): 1000 nM
IC50 (Homo sapiens [1]): 4 nM
Compound: CCC(OCCc1c2c3c(c(OCc4ccc(-c5ccccc5)cn4)ccc3n1Cc1ccc(Cl)cc1)CC(C)S2)C(=O)O (stereo in doubt; 14g)

IC50 [2]: 20 nM
Cmax [4]: 3.8 µM
bioavailability [5]: 35%
Tmax [6]: 2 h
IC50 (Homo sapiens [1]; Homo sapiens): 5 nM
Compound: CC1Cc2c(OCc3ccc(-c4ccccc4)cn3)ccc3c2c(c(CCOC(C)C(=O)O)n3Cc2ccc(Cl)cc2)S1 (stereo not given)
Inhibition (Rattus norvegicus [7]): 53%
Inhibition (Rattus norvegicus [8]): 2%

IC50 [2]: 105 nM
IC50 (Homo sapiens [1]; Homo sapiens): 11 nM
Compound: CC1Cc2c(OCc3ccc(-c4ccccc4)cn3)ccc3c2c(c(CCOCCC(=O)O)n3Cc2ccc(Cl)cc2)S1 (stereo not given)

IC50 (Homo sapiens [1]; Homo sapiens): 31 nM
Compound: CC1Cc2c(OCc3ccc(-c4ccccc4)cn3)ccc3c2c(c(CCOCC(=O)O)n3Cc2ccc(Cl)cc2)S1 (stereo not given)

IC50 (Homo sapiens [1]; Homo sapiens): 17 nM
Compound: CC1Cc2c(OCc3ccc(-c4ccccc4)cn3)ccc3c2c(c(CCSC(C)C(=O)O)n3Cc2ccc(Cl)cc2)S1 (stereo not given)

IC50 [2]: 4000 nM
IC50 (Homo sapiens [1]; Homo sapiens): 1100 nM
Compound: CC1Cc2c(OCc3ccc(-c4ccccc4)cn3)ccc3c2c(c(CCNC(C)C(=O)O)n3Cc2ccc(Cl)cc2)S1 (stereo not given)

IC50 [2]: 900 nM
IC50 (Homo sapiens [1]; Homo sapiens): 113 nM
Compound: CC(=O)N(CCc1c2c3c(c(OCc4ccc(-c5ccccc5)cn4)ccc3n1Cc1ccc(Cl)cc1)CC(C)S2)C(C)C(=O)O (stereo not given)

IC50 [2]: 20 nM
Cmax [4]: 4 µM
bioavailability [5]: 72%
Tmax [6]: 4 h
IC50 (Homo sapiens [1]; Homo sapiens): 6.5 nM
Compound: CCC(OCCc1c2c3c(c(OCc4ccc(-c5ccccc5)cn4)ccc3n1Cc1ccc(Cl)cc1)CC(C)S2)C(=O)NS(C)(=O)=O (stereo not given)

IC50 [2]: 150 nM
IC50 (Homo sapiens [3]): 16000 nM
IC50 (Homo sapiens [1]): 10 nM
Compound: CCC(OCCc1c2c3c(c(OCc4ccc(-c5ccccc5)cn4)ccc3n1Cc1ccc(Cl)cc1)CC(C)S2)C(=O)O (stereo in doubt; 14f)

IC50 [2]: 80 nM
IC50 (Homo sapiens [3]): 4800 nM
IC50 (Homo sapiens [1]): 17 nM
Compound: CCC(OCCc1c2c3c(c(OCc4ccc(-c5ccccc5)cn4)ccc3n1Cc1ccc(Cl)cc1)CC(C)S2)C(=O)O (stereo in doubt; 14h)

IC50 [2]: 22 nM
IC50 (Homo sapiens [1]; Homo sapiens): 4.5 nM
Compound: CC1Cc2c(OCc3ccc(-c4ccccc4)cn3)ccc3c2c(c(CCOC(C)C(=O)NS(C)(=O)=O)n3Cc2ccc(Cl)cc2)S1 (stereo not given)

IC50 [2]: 13 nM
IC50 (Homo sapiens [3]): 1800 nM
IC50 (Homo sapiens [1]): 3.5 nM
Compound: CCC(OCCc1c2c3c(c(OCc4ccc(-c5ccccc5)cn4)ccc3n1Cc1ccc(Cl)cc1)CC(C)S2)C(=O)O (stereo in doubt; 14e)

IC50 [2]: 22 nM
Cmax [4]: 5.5 µM
bioavailability [5]: 88%
Tmax [6]: 6 h
IC50 (Homo sapiens [3]): 3800 nM
IC50 (Homo sapiens [1]): 7 nM
Compound: CCC(OCCc1c2c3c(c(OCc4ccc(-c5ccccc5)cn4)ccc3n1Cc1ccc(Cl)cc1)CC(C)S2)C(=O)O (stereo in doubt; 14d)
ED50 (Rattus norvegicus [15]): 0.65 mg/kg
Inhibition (Rattus norvegicus [7]): 55%
Inhibition (Rattus norvegicus [8]): 51%
inhibition in vivo at 0.1 mg/kg [16]: 89%
inhibition in vivo at 0.3 mg/kg [17]: 100%
inhibition in vivo at 0.1 mg/kg [18]: 68%
inhibition in vivo at 0.3 mg/kg [11]: 100%
